We go through 13 compounds from PubChem BioAssay.

What is called inhibition is the relative decrease from the control value, in per cent.

Assay [1] can be described thus: inhibitors of TNFa-induced NFkB p65 translocation, primary screen, imaging, HUVEC, MLSMR starter and 10KST1 sets (AID 438;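 active = inhibition above 20% together with a positive visual image hit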;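 also: compound added about 3h40 before a 20 min TNFalpha stimulation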;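 as to inhibition: signal is the nuclear over cytoplasmic p65 intensity ratio per well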). As to conditions: HUVEC TNFa-induced p65 nuclear translocation; cell count: measured here: nuclei count (cytotoxicity indicator), at 2.08 µM; inhibition: at 2 µM, stronger effect = higher value, 0% TNFa-plus-vehicle, 100% no-TNFa wells.
A short description of assay [2]: inhibitors of E-selectin induction by TNFa, primary screen, imaging, HUVEC, immunofluorescence, MLSMR starter and 10KST1 sets (AID 487;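 active = visually confirmed hit in the image check and inhibition above 20%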;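 as to inhibition: signal is fraction of cell area covered by stained E-selectin grains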;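 as to nuclei count: 100% = median nuclei count of all wells on the same plate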). As to conditions: HUVEC TNFalpha-induced E-selectin immunofluorescence imaging, at 2 µM; inhibition: stronger effect = higher value; nuclei count: measured here: cell number, toxicity.
The nature of assay [3]: DUSP6 inhibitors restoring Erk phosphorylation by chemical complementation, primary imaging in DUSP6-transfected HeLa (AID 609;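 active = compounds giving at least 50% inhibition in the cell-based MKP-3 phosphatase rescue imaging test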;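 as to inhibition: phospho-Erk level distribution per well compared with pooled transfected vehicle control wells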). The note with it: HeLa MKP-3 transfected, phospho-Erk imaging KS statistic, at 10 µM, cells stimulated with TPA for 15 min.
Assay [4] has as its target Dual specificity protein phosphatase 6 (Homo sapiens) (UniProt Q16828). The assay is described as above. As to conditions: HeLa MKP-3 transfected, phospho-Erk imaging KS statistic; at 10 µM; stronger effect = higher value; cells stimulated with TPA for 15 min.
Assay [5] concerns the target Voltage-gated potassium channel subunit beta-2 (Rattus norvegicus) (UniProt P62483). Kind of assay: KvBeta enzyme negative modulators, primary screen, biochemical, NADPH fluorescence (AID 622).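 Also: slope of raw intensity against log time taken from 70 to 1610 s.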 The note with it: recombinant KvBeta, 4-cyanobenzaldehyde reduction, at 10 µM, stronger effect = higher value.
Assay [6] has the same target. The assay is described as follows: KvBeta positive modulators, primary screen, biochemical, NADPH fluorescence (AID 623;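 active = NADPH fluorescence slope more negative than the mean of all samples by about 3 SD, 99.7% confidence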;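 also: fluorescence intensity change per second fitted from 20 to 320 s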). The note with it: Recombinant KvBeta, NADPH fluorescence decrease slope, 10 min; at 10 µM; stronger effect = lower value.
In assay [7] the target is Alpha-2C adrenergic receptor (Homo sapiens) (UniProt P18825). Kind of assay: modulators of alpha2C/GIRK thallium flux, primary screen, cell-based, HEK293 alpha2C/GIRK1/2 (AID 624;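 active = fluorescence slope after compound addition differing from the mean of all screened samples at 99.7% confidence, in either direction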;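 also: slope of fluorescence ratio to pre-addition baseline per second over 15 to 24 s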). As to conditions: thallium flux BTC fluorescence, at 10 µM, actives lie on both sides.
Chain of Alpha-2C adrenergic receptor (Homo sapiens) (P18825 whole entry, looked up): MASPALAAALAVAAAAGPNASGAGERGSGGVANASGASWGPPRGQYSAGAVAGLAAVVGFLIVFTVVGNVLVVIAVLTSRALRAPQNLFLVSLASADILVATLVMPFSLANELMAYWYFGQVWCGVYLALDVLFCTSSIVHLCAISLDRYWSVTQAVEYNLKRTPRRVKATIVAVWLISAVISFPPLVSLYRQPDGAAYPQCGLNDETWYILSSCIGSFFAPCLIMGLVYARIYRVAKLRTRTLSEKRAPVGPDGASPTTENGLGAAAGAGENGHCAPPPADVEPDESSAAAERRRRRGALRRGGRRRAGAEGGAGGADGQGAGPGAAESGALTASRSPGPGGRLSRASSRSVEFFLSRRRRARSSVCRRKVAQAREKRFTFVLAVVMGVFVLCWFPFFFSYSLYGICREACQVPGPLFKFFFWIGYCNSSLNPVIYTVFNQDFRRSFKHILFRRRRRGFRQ
A short description of assay [8]: inhibitors of larval lipid processing in zebrafish, primary screen, whole organism, PED6 fluorescence, gall bladder and intestine (AID 686;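 active = a full or partial loss of lipid-probe fluorescence in the fish gall bladder, intestine or both, judged by eye; inactive = no fluorescence loss, or compound toxic to the fish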;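 also: larvae 5 to 7 days old with five fish per well; signal comes from phospholipase A2 cleavage of quenched PED6 carried via bile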). As to conditions: Zebrafish larvae PED6 lipid processing, fluorescence scoring; screened at 20 µM (by protocol). The procedure, abridged: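 system = live zebrafish larvae aged 5-7 days, whole organism | probe or stimulus = ingested quenched lipid PED6 at 100 nM | doses = 20 µM single dose | timing = overnight exposure | detection = fluorescence microscopy with visual scoring of gall bladder and intestine | read-out = visual per-well fluorescence inhibition score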

A short description of assay [9]: inhibitors of Chlamydomonas gravitaxis, primary screen, whole organism, Chlamydomonas reinhardtii, WT vs cilia-less mutant, absorbance, 96-well (AID 463189;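 active = inhibition at or above 50% relative to wild type and mutant plate controls; inactive = inhibition below 50%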;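 also: 0% = wild type cc124 cells in DMSO and 100% = ciliumless bld1 mutant cells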). As to conditions: OD600 absorbance, 2 days, at 10 µM, stronger effect = higher value.
The mark [10] stands for this setting: measured here: cell density z-score.
Where [11] appears, read: measured here: nuclear c-Myc green intensity z-score.
[12] abbreviates: measured here: nuclear pErk red intensity z-score, stronger effect = higher value.

Activity calls are given as the source filed them.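 The calls were made as follows, unless noted: active = fluorescence slope higher than the sample average by over 3 SD (cut at about -0.22 in these data, passing the limit was not always enough); inactive = the rest.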

Chain of Voltage-gated potassium channel subunit beta-2 (Rattus norvegicus) (P62483 whole entry, looked up): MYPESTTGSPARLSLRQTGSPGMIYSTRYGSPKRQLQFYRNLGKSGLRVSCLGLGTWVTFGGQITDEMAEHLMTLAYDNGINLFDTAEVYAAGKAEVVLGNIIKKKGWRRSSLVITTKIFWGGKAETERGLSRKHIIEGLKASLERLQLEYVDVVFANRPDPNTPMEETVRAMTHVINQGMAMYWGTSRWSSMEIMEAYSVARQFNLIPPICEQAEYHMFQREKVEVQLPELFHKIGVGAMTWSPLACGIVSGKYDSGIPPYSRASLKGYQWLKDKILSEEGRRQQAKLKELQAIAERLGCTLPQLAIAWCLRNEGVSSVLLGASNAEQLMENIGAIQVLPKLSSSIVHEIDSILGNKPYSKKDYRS
Chain of Dual specificity protein phosphatase 6 (Homo sapiens) (Q16828 whole entry, looked up): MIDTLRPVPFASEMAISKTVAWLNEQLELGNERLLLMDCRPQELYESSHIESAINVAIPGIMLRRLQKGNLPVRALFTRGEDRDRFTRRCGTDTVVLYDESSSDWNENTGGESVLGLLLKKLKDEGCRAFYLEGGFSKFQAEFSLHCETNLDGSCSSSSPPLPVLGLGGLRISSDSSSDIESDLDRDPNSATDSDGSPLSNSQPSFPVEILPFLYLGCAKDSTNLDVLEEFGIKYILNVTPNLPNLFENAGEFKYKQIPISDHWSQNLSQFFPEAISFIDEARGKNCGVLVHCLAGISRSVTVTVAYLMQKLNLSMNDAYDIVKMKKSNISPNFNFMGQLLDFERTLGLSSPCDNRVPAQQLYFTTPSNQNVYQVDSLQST

Consider `O=c1[nH]nc2n1CCCCC2`, for which the cell count in assay [1] turned out to be 530. In addition, the inhibition in assay [1] was -27.5% (inactive); in assay [2], -139% (inactive); in [4] it was 7.73% (inactive); in assay [9], 11.3% (inactive). The compound further yielded a nuclei count in assay [2] of 180%. Also, the z-score in assay [3] (setting [10]) was 1.3; in assay [3] (setting [11]), -1.27; in assay [3] (setting [12]), -0.317. In assay [5], the fluorescence slope is -0.501 (inactive). The NADPH fluorescence slope in [6] was -0.000113 (inactive). Besides, the slope in assay [7] is 0.00508 (inactive). Further, the result in [8] was inactive.
Take `COc1ccc(/C(O)=C2/C(=O)C(=O)N(c3ncccn3)C2c2ccc(OC)c(OC)c2)cc1` (centres undefined): the cell count in assay [1] is 584. Also, the inhibition in [1] is -2.6% (inactive); in [2], -34.9% (inactive); in assay [4] it was 0.671% (inactive); in [9], 3.9% (inactive). For the same compound, the nuclei count in assay [2] is 176%. Further, the z-score in assay [3] (setting [10]) was -1.58; in [3] (setting [11]) it was 0.795; in [3] (setting [12]) it was 2.34. In addition, in assay [5], the fluorescence slope was -0.352 (inactive). Further, in assay [6], the NADPH fluorescence slope was -4.6e-05 (inactive). For the same compound, in assay [7], the slope is 0.0049 (inactive). For the same compound, the result in assay [8] was inactive.
Regarding `CC1(C)CC(=O)C(C=NCCN2CCN(C(=O)C34CC5CC(CC(C5)C3)C4)CC2)=C(O)C1`, in assay [1], the cell count amounted to 573. The inhibition was -4.4% (inactive) in [1], -174% (inactive) in assay [2], 3.97% (inactive) in [4] and 4.48% (inactive) in assay [9]. This compound gave a nuclei count in [2] of 144%. Moreover, the z-score in assay [3] (setting [10]) was -0.458; in assay [3] (setting [11]), 0.612; in assay [3] (setting [12]) it was -0.352. Also, in assay [5], the fluorescence slope was -0.493 (inactive). The NADPH fluorescence slope in assay [6] is -5.1e-05 (inactive). The slope in [7] is 0.00469 (inactive). For the same compound, the outcome in assay [8] was inactive.
With `CC1CN(C2CCN(S(=O)(=O)c3ccc4ccccc4c3)CC2)CC(C)O1` (centres undefined), in [1], the cell count is 396. Further, the inhibition in [1] is -19.4% (inactive); in assay [2] it was -273% (inactive); in assay [4], -0.159% (inactive); in assay [9], 110% (active). Besides, the nuclei count in assay [2] was 173%. The z-score in assay [3] (setting [10]) is 0.701; in [3] (setting [11]) it was -1.69; in [3] (setting [12]), 1.26. Besides, in assay [5], the fluorescence slope was -0.389 (inactive). Also, the NADPH fluorescence slope in assay [6] was -3.5e-05 (inactive). In [7], the slope was 0.00656 (inactive). The result in assay [8] was inactive.
As for `COc1cccc(COc2nc3c(c(=O)n(C)c(=O)n3C)n2C)c1`, the cell count in assay [1] was found to be 456. Also, the inhibition in [1] is -4.5% (inactive); in [2], -99.3% (inactive); in [4], -7.28% (inactive); in [9], 5.71% (inactive). This compound returned a nuclei count in assay [2] of 164%. The figures for the z-score in assay [3] (setting [10]), in [3] (setting [11]) and in [3] (setting [12]) were -0.352, 0.147 and -0.806, respectively. Moreover, the fluorescence slope in assay [5] is -0.325 (inactive). Also, in [6], the NADPH fluorescence slope is -1.3e-06 (inactive). Further, the slope in assay [7] is 0.00578 (inactive). The result in assay [8] was inactive.
Regarding `CCCCCCSC1=C(C#N)C(c2ccccc2)CC(=O)N1` (centres undefined), in assay [1], the cell count came to 469. In addition, the inhibition is 0.6% (inactive) in assay [1], -6.9% (inactive) in [2], 18.9% (inactive) in assay [4] and 24.3% (inactive) in assay [9]. Besides, the nuclei count in [2] worked out at 74.3%. For the same compound, the figures for the z-score in [3] (setting [10]), in assay [3] (setting [11]) and in assay [3] (setting [12]) were 0.751, 0.0915 and -1.53, respectively. Besides, the fluorescence slope in assay [5] is -0.513 (inactive). Moreover, the NADPH fluorescence slope in assay [6] was -6.1e-05 (inactive). Also, in assay [7], the slope was 0.00499 (inactive). Further, in assay [8], the compound was called inactive.
On to `COc1ccc(C(=O)c2sc(NC(C)C)nc2N)cc1OC`, for which the cell count in [1] was 327. In addition, the inhibition in [1] is -12.2% (inactive); in assay [2], -16.7% (inactive); in assay [4] it was -11.9% (inactive); in assay [9], -3.2% (inactive). In addition, the nuclei count in assay [2] was 105%. The figures for the z-score in [3] (setting [10]), in assay [3] (setting [11]) and in [3] (setting [12]) were -0.265, 0.429 and -0.628, respectively. Further, in [5], the fluorescence slope is -0.458 (inactive). For the same compound, the NADPH fluorescence slope in assay [6] is -6.7e-06 (inactive). Further, in [7], the slope was 0.0049 (inactive). The result in assay [8] was inactive.
Turning to `COc1ccc(-c2cn3ccsc3n2)cc1`, the cell count in [1] was determined as 536. For the same compound, the inhibition in [1] was -3% (inactive); in assay [2] it was -235% (inactive); in [4], -8.95% (inactive); in assay [9], -19.1% (inactive). The compound further displayed a nuclei count in assay [2] of 197%. Also, the z-score in assay [3] (setting [10]) is -1.31; in assay [3] (setting [11]), -1.4; in [3] (setting [12]), 1.15. Besides, the fluorescence slope in [5] is -0.478 (inactive). Also, the NADPH fluorescence slope in assay [6] was -0.000227 (inactive). Moreover, in [7], the slope is 0.00481 (inactive). Further, the compound was called inactive in [8].
As for `OC1CN=C2Sc3ccccc3N2C1` (centres undefined), the cell count in [1] amounted to 530. Besides, the inhibition in [1] is 13.2% (inactive); in [2] it was -227% (inactive); in assay [4], -7.28% (inactive); in assay [9] it was -4.68% (inactive). In [2], the nuclei count is 188%. The z-score in [3] (setting [10]) is -0.279; in assay [3] (setting [11]) it was 0.975; in [3] (setting [12]), 0.81. In assay [5], the fluorescence slope is -0.378 (inactive). Further, the NADPH fluorescence slope in [6] was -1.8e-05 (inactive). In addition, in [7], the slope is 0.00473 (inactive). For the same compound, in [8], the outcome was inactive.
As for `N#CC1=C(SCC(=O)c2ccccc2)NC2=C(C(=O)CCC2)C1c1ccco1` (centres undefined), in [1], the cell count stood at 310. Moreover, the inhibition in assay [1] is -8% (inactive); in [2] it was -43.4% (inactive); in assay [4], 1.42% (inactive); in assay [9], -15.7% (inactive). Besides, the nuclei count in assay [2] is 91.7%. Moreover, the results for the z-score in [3] (setting [10]), in assay [3] (setting [11]) and in assay [3] (setting [12]) were -2.24, 2.65 and -0.86, respectively. Besides, in assay [5], the fluorescence slope was -0.435 (inactive). For the same compound, the NADPH fluorescence slope in assay [6] is -3.2e-05 (inactive). Also, in assay [7], the slope is 0.00719 (inactive). Moreover, the compound was called inactive in assay [8].
For the compound `O=C(c1ccc(F)cc1)N1CCC(N2CCCCCC2)CC1`, in assay [1], the cell count was found to be 392. In addition, the inhibition in assay [1] was -0.5% (inactive); in [2] it was -100% (inactive); in assay [4], 15.1% (inactive); in [9] it was 43.9% (inactive). Besides, the nuclei count in assay [2] worked out at 138%. Further, the z-score in [3] (setting [10]) was -0.0132; in [3] (setting [11]) it was 0.516; in assay [3] (setting [12]), -0.618. For the same compound, the fluorescence slope in assay [5] is -0.395 (inactive). The NADPH fluorescence slope in [6] is -7.7e-06 (inactive). Besides, the slope in assay [7] was 0.00694 (inactive). In addition, the result in assay [8] was inactive.
Take `O=C1CC(NCc2ccc3c(c2)OCO3)C(=O)N1Cc1ccc2c(c1)OCO2` (centres undefined): the cell count in assay [1] amounted to 521. The inhibition in assay [1] is 5.6% (inactive); in assay [2], -127% (inactive); in assay [4], 15.8% (inactive); in assay [9], 17.7% (inactive). For the same compound, in assay [2], the nuclei count stood at 139%. Further, the z-score in assay [3] (setting [10]) was 0.834; in assay [3] (setting [11]) it was 0.684; in assay [3] (setting [12]), -0.627. In addition, in assay [5], the fluorescence slope is -0.505 (inactive). Moreover, the NADPH fluorescence slope in assay [6] is -3.7e-05 (inactive). In addition, the slope in [7] was 0.00655 (inactive). Further, the compound was classed as inactive in [8].
In the case of `CCOC(=O)c1c(C)n(C)c2ccc(OC)c(NC(=O)CN3CCSCC3)c12`, in assay [1], the cell count is 331. Besides, the inhibition was -7.1% (inactive) in assay [1], 35.2% (inactive) in [2], 5.42% (inactive) in assay [4] and 37% (inactive) in assay [9]. The nuclei count in [2] was found to be 91.7%. For the same compound, the z-score in [3] (setting [10]) was -1.52; in [3] (setting [11]), -0.0806; in [3] (setting [12]) it was 1.39. Besides, the fluorescence slope in [5] was -0.449 (inactive). Also, in assay [6], the NADPH fluorescence slope is -1.5e-05 (inactive). The slope in [7] is 0.0065 (inactive). The outcome in assay [8] was inactive.
